Series [1] has as its target Serine/threonine-protein kinase MARK2 (Homo sapiens) (UniProt Q7KZI7). The experiment in a line: Inhibition of human MARK2. To be noted: concentration not given here. The method in brief: (§1)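 Selectivity screen run externally (Invitrogen SelectScreen). Percent inhibition measured at 1 μM compound, mean of 2 measurements.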
The target in series [2] is Serine/threonine-protein kinase MARK1 (Homo sapiens) (UniProt Q9P0L2). The series is described as follows: Inhibition of human MARK1. To be noted: concentration not given here. The method in brief: as §1
Serine/threonine-protein kinase MARK1 (Homo sapiens), sequence (Q9P0L2 whole entry, looked up): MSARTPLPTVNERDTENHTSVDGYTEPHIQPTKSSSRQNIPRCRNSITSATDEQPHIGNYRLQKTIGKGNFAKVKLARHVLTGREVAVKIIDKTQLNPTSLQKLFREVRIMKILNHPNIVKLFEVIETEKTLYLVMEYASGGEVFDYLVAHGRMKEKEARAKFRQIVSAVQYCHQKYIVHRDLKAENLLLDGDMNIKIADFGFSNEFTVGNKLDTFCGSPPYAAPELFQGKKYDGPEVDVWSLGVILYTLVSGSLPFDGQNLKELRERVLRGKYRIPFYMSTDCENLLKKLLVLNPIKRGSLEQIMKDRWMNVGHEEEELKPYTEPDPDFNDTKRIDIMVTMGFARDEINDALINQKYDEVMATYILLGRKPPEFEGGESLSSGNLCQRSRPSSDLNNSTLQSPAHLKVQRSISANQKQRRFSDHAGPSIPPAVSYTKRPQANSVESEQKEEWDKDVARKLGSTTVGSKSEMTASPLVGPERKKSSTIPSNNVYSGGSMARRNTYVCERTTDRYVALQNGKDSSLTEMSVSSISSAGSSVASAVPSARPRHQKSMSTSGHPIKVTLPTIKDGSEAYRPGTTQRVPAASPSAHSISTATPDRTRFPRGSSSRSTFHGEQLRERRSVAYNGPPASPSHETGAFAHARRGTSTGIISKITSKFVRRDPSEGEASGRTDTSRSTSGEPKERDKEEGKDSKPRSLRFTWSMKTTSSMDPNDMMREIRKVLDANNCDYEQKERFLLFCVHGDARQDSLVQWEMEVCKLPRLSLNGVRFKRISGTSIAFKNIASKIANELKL
Series [3] in a line: AUC (0 to 8 hrs) in Sprague-Dawley rat at 5 mg/kg, po. Also noted: time < 8 hr, dose 5 mg/kg, route oral. The note with it: plasma. In kind it is ADME, organism-based.
The target in series [4] is Calcium/calmodulin-dependent protein kinase type 1D (Homo sapiens) (UniProt Q8IU85). The experiment in a line: Inhibition of CaMK1delta. The note with it: concentration not given here. Summed up: as §1
Calcium/calmodulin-dependent protein kinase type 1D (Homo sapiens), sequence (Q8IU85 whole entry, looked up): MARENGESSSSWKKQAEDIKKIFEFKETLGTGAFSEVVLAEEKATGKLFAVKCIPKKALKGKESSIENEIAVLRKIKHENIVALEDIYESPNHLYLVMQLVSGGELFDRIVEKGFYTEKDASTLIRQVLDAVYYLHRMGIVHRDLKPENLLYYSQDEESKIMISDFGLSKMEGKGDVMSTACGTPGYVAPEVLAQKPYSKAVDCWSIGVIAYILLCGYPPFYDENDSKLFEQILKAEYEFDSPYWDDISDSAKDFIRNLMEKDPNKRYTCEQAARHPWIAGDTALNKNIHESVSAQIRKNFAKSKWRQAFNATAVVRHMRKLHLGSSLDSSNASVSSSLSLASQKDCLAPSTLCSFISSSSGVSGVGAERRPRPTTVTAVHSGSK
Series [5] has as its target Protein kinase C delta type (Homo sapiens) (UniProt Q05655). The experiment in a line: Inhibition of human PKCdelta. To be noted: concentration not given here. Summed up: as §1
Series [6] deals with T1, Calcium/calmodulin-dependent protein kinase type IV (Homo sapiens) (UniProt Q16566).
T1 sequence (whole entry): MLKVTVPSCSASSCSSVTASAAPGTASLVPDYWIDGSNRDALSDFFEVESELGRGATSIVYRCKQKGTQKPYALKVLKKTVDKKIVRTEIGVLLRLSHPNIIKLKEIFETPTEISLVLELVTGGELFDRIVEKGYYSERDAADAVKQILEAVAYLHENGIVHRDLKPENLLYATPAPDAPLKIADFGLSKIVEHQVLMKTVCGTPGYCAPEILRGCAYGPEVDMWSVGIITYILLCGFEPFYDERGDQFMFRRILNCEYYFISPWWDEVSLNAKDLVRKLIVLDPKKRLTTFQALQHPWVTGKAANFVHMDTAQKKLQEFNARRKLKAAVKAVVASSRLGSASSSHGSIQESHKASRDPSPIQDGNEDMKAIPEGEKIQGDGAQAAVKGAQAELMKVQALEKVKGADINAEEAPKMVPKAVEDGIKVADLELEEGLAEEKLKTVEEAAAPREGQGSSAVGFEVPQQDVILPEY
The series is described as follows: Inhibition of human CaMK4. The note with it: concentration not given here. The method in brief:
as §1

A short description of series [7]: Half life in rats after 2 mg/kg intravenous dose. In kind it is ADME, organism-based. On the set-up: dose 2 mg/kg, route intravenous. To be noted: Sprague-Dawley, rat, in vivo. Summed up: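 Rats dosed iv 2 mg/kg (n = 2) or po 5 mg/kg (n = 3) in 10% NMP, 10% Cremophor, 80% pH 4.63 buffer. PK parameters derived from iv dosing, reported as mean ± SD.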
In series [8] the target is T2, Protein kinase C epsilon type (Homo sapiens) (UniProt Q02156).
T2 sequence (whole entry): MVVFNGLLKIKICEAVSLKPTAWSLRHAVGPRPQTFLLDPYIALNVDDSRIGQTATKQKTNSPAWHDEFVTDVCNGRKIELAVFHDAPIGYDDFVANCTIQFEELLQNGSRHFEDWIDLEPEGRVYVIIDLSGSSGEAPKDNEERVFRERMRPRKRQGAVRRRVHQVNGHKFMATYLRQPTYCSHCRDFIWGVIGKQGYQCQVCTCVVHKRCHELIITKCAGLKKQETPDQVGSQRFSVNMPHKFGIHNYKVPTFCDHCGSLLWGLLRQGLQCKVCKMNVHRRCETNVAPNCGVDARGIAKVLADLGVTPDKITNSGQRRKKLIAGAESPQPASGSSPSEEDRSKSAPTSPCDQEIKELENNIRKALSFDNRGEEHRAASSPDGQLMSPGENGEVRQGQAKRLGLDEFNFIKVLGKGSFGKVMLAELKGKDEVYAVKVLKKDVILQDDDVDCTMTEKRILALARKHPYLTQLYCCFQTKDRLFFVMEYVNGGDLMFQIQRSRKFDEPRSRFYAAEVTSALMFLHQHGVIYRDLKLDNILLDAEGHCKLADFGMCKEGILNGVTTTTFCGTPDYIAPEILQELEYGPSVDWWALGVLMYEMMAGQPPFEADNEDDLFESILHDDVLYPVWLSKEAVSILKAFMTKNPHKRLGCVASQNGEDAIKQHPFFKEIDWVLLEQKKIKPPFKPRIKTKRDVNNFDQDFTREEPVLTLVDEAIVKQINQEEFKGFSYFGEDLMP
The series is described as follows: Inhibition of PKCepsilon. The note with it: concentration not given here.

The target in series [9] is Calcium/calmodulin-dependent protein kinase type II subunit delta (Homo sapiens) (UniProt Q13557). The series is described as follows: Inhibition of human CaMK2delta. To be noted: concentration not given here. Summed up: as §1
Calcium/calmodulin-dependent protein kinase type II subunit delta (Homo sapiens), sequence (Q13557 whole entry): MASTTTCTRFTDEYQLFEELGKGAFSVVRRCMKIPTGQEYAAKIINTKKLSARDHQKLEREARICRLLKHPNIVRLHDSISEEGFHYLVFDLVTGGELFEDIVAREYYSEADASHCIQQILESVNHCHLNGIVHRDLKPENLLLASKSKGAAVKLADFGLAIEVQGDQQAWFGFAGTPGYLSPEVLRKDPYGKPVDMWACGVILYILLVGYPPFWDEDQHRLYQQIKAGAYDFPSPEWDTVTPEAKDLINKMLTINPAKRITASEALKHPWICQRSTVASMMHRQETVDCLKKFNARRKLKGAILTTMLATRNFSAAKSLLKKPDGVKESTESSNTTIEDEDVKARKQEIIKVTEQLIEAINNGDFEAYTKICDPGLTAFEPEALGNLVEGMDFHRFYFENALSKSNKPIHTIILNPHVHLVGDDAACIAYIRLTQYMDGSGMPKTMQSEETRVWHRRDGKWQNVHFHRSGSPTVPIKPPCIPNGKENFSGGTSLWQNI
Series [10] has as its target G protein-coupled receptor kinase 5 (Homo sapiens) (UniProt P34947). The series is described as follows: Inhibition of human GRK5. To be noted: concentration not given here. Summed up:
as §1

Series [11] deals with T3, Serine/threonine-protein kinase D2 (Homo sapiens, UniProt Q9BZL6).
T3 sequence (Q9BZL6 whole entry): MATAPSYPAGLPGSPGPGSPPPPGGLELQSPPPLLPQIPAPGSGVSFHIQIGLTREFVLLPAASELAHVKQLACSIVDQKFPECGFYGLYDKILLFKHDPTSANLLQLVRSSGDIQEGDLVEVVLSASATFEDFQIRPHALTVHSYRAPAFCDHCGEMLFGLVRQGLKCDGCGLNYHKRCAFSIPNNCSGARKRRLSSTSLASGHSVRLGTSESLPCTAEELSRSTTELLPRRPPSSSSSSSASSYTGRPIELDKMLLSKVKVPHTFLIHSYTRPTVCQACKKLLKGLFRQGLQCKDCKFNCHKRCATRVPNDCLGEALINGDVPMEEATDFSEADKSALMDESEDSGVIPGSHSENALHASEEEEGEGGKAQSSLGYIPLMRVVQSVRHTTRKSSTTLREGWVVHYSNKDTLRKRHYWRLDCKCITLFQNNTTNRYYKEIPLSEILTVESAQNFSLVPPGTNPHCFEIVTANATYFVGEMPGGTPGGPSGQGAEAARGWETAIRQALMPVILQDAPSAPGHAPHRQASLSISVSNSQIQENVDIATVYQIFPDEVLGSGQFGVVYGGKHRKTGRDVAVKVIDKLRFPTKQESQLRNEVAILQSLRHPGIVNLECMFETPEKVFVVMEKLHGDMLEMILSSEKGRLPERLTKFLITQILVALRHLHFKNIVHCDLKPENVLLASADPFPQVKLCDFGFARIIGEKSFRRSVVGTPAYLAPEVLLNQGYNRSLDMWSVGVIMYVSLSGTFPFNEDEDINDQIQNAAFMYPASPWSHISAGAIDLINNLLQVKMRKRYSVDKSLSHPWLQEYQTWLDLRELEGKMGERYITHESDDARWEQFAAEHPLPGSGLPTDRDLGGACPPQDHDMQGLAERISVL
The series is described as follows: Inhibition of PKD2 by TR-FRET assay. In general terms: TR-FRET usually uses a lanthanide donor and a delayed reading to cut background.

Series [12] concerns the target T4, Serine/threonine-protein kinase D1 (Homo sapiens, UniProt Q15139).
T4 sequence (Q15139 whole entry): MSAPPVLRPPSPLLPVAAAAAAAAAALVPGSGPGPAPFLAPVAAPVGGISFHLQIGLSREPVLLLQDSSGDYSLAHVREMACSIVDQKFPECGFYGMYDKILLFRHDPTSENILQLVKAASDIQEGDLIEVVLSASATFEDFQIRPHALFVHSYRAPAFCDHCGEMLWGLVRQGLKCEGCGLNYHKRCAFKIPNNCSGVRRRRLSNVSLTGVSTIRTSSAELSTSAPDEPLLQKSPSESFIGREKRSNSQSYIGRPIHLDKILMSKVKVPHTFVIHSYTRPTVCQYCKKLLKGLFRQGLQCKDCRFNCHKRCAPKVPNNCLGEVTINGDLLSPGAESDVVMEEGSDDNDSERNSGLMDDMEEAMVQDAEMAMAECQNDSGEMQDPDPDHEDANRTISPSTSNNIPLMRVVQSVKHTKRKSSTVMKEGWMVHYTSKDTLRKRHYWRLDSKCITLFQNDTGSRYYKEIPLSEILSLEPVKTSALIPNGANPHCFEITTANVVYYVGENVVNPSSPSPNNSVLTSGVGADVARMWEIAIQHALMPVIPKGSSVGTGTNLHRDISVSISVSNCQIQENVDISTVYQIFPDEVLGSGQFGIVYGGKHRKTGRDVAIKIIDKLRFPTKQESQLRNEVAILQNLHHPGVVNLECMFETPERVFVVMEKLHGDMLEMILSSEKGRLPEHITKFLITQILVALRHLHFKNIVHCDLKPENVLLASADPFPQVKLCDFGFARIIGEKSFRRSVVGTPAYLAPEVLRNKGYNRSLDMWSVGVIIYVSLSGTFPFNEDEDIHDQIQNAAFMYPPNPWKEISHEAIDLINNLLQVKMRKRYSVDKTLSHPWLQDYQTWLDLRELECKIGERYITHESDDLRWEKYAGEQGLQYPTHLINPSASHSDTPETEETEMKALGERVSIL
The series is described as follows: Inhibition of PKD1 assessed as inhibition of HDAC5 neuclear export. The method in brief:
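Neonatal rat ventricular myocytes infected with adenovirus encoding GFP-HDAC5 and plated on gelatin-coated wells. Cells exposed to compound and stimulated with PGF2α for 2 h, then fixed. Cytoplasmic versus nuclear GFP intensity quantified by high-content imaging.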

Another series relates to Caco-2. The series is described as follows: Ratio of permeability from basolateral to apical side to apical to basolateral side in human Caco-2 cells. In kind it is ADME, cell-based. A general note: Passage across Caco-2 layers is used to estimate intestinal permeability.
The target in series [13] is T4, Serine/threonine-protein kinase D1. The series is described as follows: Inhibition of PKD1 by TR-FRET assay. The method in brief:
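Full-length wild-type PKD1 expressed and purified from Sf9 cells, 0.2 μg/mL, in 35 mM Tris-HCl pH 7.5, 5 mM MgCl2, 0.02% Tween-20, 20 μM ATP, 1 mM DTT. Reaction started with 2 μM biotinylated syntide-2 and run 50 min at room temperature. Stopped with EDTA plus europium anti-rabbit IgG, anti-phospho-syntide-2 antibody and streptavidin-APC. LANCE TR-FRET 665/615 ratio read after 1 h. 11-point curves in triplicate gave IC50.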

Protein kinase C delta type (Homo sapiens), sequence (Q05655 whole entry, looked up): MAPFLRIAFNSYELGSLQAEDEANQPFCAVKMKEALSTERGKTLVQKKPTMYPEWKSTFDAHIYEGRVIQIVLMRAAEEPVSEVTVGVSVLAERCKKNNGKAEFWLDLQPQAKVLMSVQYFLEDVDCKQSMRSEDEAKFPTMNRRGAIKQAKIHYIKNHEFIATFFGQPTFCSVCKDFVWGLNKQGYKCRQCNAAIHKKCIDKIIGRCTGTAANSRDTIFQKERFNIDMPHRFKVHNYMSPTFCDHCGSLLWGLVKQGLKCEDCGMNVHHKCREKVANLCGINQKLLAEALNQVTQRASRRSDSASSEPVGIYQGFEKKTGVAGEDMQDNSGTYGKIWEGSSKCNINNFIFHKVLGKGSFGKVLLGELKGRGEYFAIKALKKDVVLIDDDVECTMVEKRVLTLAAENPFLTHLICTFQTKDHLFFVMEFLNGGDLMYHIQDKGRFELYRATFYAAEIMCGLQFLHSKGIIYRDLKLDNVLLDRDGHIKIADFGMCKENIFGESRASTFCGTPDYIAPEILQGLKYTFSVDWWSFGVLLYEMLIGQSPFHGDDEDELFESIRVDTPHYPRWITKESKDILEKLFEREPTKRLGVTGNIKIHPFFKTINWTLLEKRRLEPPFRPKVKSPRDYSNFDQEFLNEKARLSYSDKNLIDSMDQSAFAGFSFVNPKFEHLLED
G protein-coupled receptor kinase 5 (Homo sapiens), sequence (P34947 whole entry, looked up): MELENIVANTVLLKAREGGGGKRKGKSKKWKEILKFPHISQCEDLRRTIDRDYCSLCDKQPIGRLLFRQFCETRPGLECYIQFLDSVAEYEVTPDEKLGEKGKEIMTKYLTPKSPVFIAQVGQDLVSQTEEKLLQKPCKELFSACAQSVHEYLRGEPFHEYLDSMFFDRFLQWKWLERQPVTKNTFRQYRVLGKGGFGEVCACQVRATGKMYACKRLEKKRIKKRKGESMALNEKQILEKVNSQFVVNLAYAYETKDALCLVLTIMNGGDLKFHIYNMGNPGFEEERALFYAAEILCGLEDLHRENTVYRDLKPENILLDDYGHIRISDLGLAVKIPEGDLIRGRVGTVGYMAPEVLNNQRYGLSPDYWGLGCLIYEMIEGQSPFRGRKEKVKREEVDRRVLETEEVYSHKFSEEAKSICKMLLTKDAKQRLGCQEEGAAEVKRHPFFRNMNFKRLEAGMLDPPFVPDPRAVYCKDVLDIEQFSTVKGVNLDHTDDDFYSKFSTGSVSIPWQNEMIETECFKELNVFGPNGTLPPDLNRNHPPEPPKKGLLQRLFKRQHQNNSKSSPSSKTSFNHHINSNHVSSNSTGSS
Serine/threonine-protein kinase MARK2 (Homo sapiens), sequence (Q7KZI7 whole entry): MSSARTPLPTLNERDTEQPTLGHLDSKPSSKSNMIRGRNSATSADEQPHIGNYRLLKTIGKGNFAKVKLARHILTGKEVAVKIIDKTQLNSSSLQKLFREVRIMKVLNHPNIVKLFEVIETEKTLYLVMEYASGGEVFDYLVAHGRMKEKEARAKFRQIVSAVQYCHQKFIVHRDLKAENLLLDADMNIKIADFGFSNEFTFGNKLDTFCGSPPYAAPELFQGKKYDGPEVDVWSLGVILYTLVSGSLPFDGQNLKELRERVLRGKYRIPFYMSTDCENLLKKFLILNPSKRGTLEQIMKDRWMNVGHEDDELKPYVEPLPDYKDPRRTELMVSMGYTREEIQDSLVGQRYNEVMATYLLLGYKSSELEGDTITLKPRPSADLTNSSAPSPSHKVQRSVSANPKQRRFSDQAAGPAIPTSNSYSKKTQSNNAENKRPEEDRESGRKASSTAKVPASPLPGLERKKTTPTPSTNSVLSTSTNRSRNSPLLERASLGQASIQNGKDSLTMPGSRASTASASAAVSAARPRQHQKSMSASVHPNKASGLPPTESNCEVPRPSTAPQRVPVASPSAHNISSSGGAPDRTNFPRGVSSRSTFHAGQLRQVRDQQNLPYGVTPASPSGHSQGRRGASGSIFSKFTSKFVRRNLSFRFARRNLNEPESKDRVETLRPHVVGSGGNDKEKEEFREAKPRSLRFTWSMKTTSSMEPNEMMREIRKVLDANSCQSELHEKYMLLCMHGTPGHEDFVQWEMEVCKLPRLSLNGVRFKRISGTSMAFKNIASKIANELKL

With `c1cc2c(N3CCNCC3)nc(-c3ccnc(NC4CCCCC4)c3)cc2cn1`, the inhibition is 83% in series [1]; 82% in series [2]; 11% in series [4]; 51% in series [5]; 1% in series [6]; 34% in [8]. Besides, the results for the inhibition in [9] and in series [10] were 80% and 5%, respectively. In series [3], the AUC(0-t) at 8 h came to 0.19 µM·h. In [7], this molecule gave a half-life of 5.2 h.
Turning to `N#Cc1cc(-c2ccnc(NC3CCCCC3)c2)nc(N2CCNCC2)c1`, the IC50 in [11] worked out at 130 nM; in series [13] it was 18 nM. Moreover, in [12], the EC50 is 66 nM. Further, in the series on Caco-2, the Ratio turned out to be 0.44.

Broadly, the inhibition is the percentage by which the read-out fell short of the control. As usually defined, the AUC(0-t) is exposure summed from dosing to a finite time, without extrapolation to infinity. By half-life is commonly meant the time in which the quantity being followed falls by half. A higher half-life goes with slow decline. Usually IC50 stands for the concentration needed to halve the response being measured. Read a low IC50 as greater potency in that assay. By EC50 is commonly meant the concentration giving half of the maximal effect.

Values taken from ChEMBL document CHEMBL1212911, “Identification of potent and selective amidobipyridyl inhibitors of protein kinase D” (J Med Chem, 2010).
